The source made the active and inactive calls. No cut-off for these calls is given here.
What was measured:
Leishmania braziliensis [1] = experiment: Induction of acidocalcisomes alkalinization in Leishmania (V.) braziliensis MHOM/CO/87/UA301 at 1 uM up to 1400 seconds using acridine orange staining; assay type: functional, organism-based
[2] = Cytotoxicity against mouse BMDM after 96 hrs by MTT assay
In short: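 Host-cell MTT test on mouse bone-marrow-derived macrophages (L-929 conditioned medium): 5000 cells/well were exposed to 100, 200 and 300 μM. MTT was added, cells were lysed with acidic isopropanol and read at 570 nm.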

Leishmania braziliensis [3] = experiment: Antileishmanial activity against promastigotes of Leishmania (V.) braziliensis MHOM/CO/87/UA301 after 96 hrs by MTT assay; assay type: functional, organism-based; details: MHOM/CO/87/UA301, 96 h
Leishmania braziliensis [4] = experiment: Induction of acidocalcisomes alkalinization in Leishmania (V.) braziliensis MHOM/CO/87/UA301 at 6 uM up to 1200 seconds using acridine orange staining; assay type: functional, organism-based
In short: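 Promastigotes (10⁹ cells/mL), washed twice in KCl/Tris buffer, were loaded with 2 μM acridine orange for 5 min at 29 °C. Fluorescence (ex 488, em 530 nm) was recorded in a stirred cuvette at 29 °C.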

Leishmania braziliensis [5] = experiment: Reduction of mitochondrial membrane potential in Leishmania (V.) braziliensis MHOM/CO/87/UA301 assessed as increase in fluorescence at 6 uM up to 1400 seconds using rhodamine 123 by spectrofluorimeter analysis; assay type: functional, organism-based
In short: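 Fluorescence (ex 488, em 530 nm) was followed in a spectrofluorimeter at 29 °C under continuous agitation. FCCP served as protonophore comparator.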

[6] = Cytotoxicity against mouse BMDM at 20 to 100 uM after 96 hrs by MTT assay
Leishmania braziliensis [7] = experiment: Antileishmanial activity against amastigotes of Leishmania (V.) braziliensis MHOM/CO/87/UA301 infected in BMDM assessed as reduction of intracellular amastigotes after 96 hrs by Giemsa staining; assay type: functional, organism-based; details: MHOM/CO/87/UA301, BMDM
In short: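 Mouse bone-marrow macrophages, differentiated in L-929 conditioned medium, were mixed 1:10 with promastigotes in DMEM + 10% FBS. Co-cultures sat on glass coverslips for 18 h at 37 °C, 5% CO2. Medium was then replaced with compound-containing medium for 96 h. Cells were Giemsa-stained and counted. EC50 was based on the number of amastigotes per macrophage; triplicate.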

Leishmania braziliensis [8] = experiment: Effect on sterol biosynthesis in Leishmania (V.) braziliensis MHOM/CO/87/UA301 assessed as endogenous squalene level at 6 uM (reference value: 22.7 +/- 0.12%)
Leishmania braziliensis [9] = experiment: Effect on sterol biosynthesis in Leishmania (V.) braziliensis MHOM/CO/87/UA301 assessed as exogenous cholesterol level at 6 uM (reference value: 13.6 +/- 0.51%)
Leishmania braziliensis [10] = experiment: Effect on sterol biosynthesis in Leishmania (V.) braziliensis MHOM/CO/87/UA301 assessed as endogenous 14-desmethyl 5-dehydroepisterol level at 6 uM (reference value: 63.7 +/- 1.02%)

SMILES | IC50 [2] [µM] | IC50 (Leishmania braziliensis [3]) [µM] | further results
CO[C@@H]1C[C@@H](C[C@H]2CC[C@H](C)[C@H]([C@@H](C)C(=O)O)O2)O[C@]2(O[C@](C)([C@H]3CC[C@@](C)([C@@H]4O[C@@H]([C@H]5O[C@@](O)(CO)[C@H](C)C[C@@H]5C)C[C@@H]4C)O3)C[C@H]2C)[C@@H]1C | – | – | Activity (Leishmania braziliensis [1]): Active
Cc1cc(C)c2ccc(-c3ccccc3)nc2c1 | ≤ 100 | ≤ 50 | –
CCc1ccc2nc(-c3ccccc3)ccc2c1 | ≥ 200 | ≤ 50 | Activity (Leishmania braziliensis [4]): Active; Activity (Leishmania braziliensis [5]): Active; Activity [6]: Non-toxic; EC50 (Leishmania braziliensis [7]): 20 µM; mass % of sterol at 6 µM (Leishmania braziliensis [8]): 64.3%; mass % of sterol at 6 µM (Leishmania braziliensis [9]): 12.3%; mass % of sterol at 6 µM (Leishmania braziliensis [10]): 23.4%
COc1ccc2nc(-c3ccc4c(c3)OCO4)ccc2c1 | – | ≥ 50 | –
Cc1cc(C)c2ccc(-c3ccc4c(c3)OCO4)nc2c1 | – | ≥ 50 | –
Cc1ccc2nc(-c3ccc4c(c3)OCO4)ccc2c1 | – | ≥ 50 | –
c1ccc2nc(-c3ccc4c(c3)OCO4)ccc2c1 | – | ≥ 50 | –
CCN(CC)CCCCCCNc1cc(OC)cc2c(C)ccnc12 [SITAMAQUINE] | ≤ 100 | ≤ 50 | –
CCCCCCCCCCCCCCCCOP(=O)([O-])OCC[N+](C)(C)C [MILTEFOSINE] | ≥ 200 | ≤ 50 | –
CCc1ccc2nc(-c3ccc4c(c3)OCO4)ccc2c1 | – | ≥ 50 | –
